Reference: ChEMBL document CHEMBL5331142, “Novel 1,4-Dihydropyridines as Specific Binders and Activators of SIRT3 Impair Cell Viability and Clonogenicity and Downregulate Hypoxia-Induced Targets in Cancer Cells” (J Med Chem, 2023)
Calls of active or inactive are those of the source. The calls are words filed in the database; no cut-off is given here.

Experiments:
CAL-62 [1] = assay: Downregulation of CA-IX expression in human CAL-62 cells at 50 uM incubated for 48 hrs under hypoxia condition by Western blot analysis; format: functional, cell-based
Summary of the method: (§1)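 CAL-62 or MDA-MB-231 cells made hypoxic with 200 μM CoCl2 for 24 h, then treated with 50 μM compound for 48 h with CoCl2 retained. Lysates (15 or 50 μg protein) immunoblotted for HIF-1α, EPAS-1 or CA-IX with ACTB, ECL detection. 3-TYP (1 μM) as control.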

CAL-62 [2] = assay: Inhibition of clonogenicity in human CAL-62 cells at 50 uM incubated for 24 to 48 hrs under hypoxia condition by crystal violet staining based assay; format: functional; settings: time 24-48 hrs
Summary of the method: (§2)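 CAL-62 cells at 80–90% confluence treated with 50 μM compound for 24 or 48 h, in normoxia or with 200 μM CoCl2 (hypoxia). 500 cells replated per 100 mm dish and grown about 7 days. Colonies fixed in 4% formaldehyde, stained with 0.5% crystal violet, and counted.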

CAL-62 [3] = assay: Inhibition of clonogenicity in human CAL-62 cells at 50 uM incubated for 24 to 48 hrs under normoxia condition by crystal violet staining based assay; format: functional; settings: time 24-48 hrs; summary of the method: as §2
[4] = target: T1, NAD-dependent protein deacetylase sirtuin-3, mitochondrial (Homo sapiens, UniProt Q9NTG7); assay: Binding affinity to N-terminal his-tagged human SIRT3 (114 to 380 residues) assessed as dissociation constant by SPR analysis
T1 sequence (Q9NTG7 whole entry): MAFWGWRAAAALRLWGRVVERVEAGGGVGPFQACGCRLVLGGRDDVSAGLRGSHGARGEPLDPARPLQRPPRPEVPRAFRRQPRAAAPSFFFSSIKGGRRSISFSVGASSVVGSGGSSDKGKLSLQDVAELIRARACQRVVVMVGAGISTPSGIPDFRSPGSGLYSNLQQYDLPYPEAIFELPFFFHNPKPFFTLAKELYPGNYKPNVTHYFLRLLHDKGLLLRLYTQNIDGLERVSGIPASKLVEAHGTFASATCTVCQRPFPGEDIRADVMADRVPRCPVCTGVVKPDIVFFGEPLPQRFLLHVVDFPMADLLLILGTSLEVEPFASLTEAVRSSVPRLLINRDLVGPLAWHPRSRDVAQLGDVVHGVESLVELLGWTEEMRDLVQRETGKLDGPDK
Summary of the method: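 SPR with SIRT3 amine-coupled to the chip (sodium acetate pH 4.0; 1500–4000 RU). Analytes diluted to 200 μM in HBSP (20 mM Hepes, 150 mM NaCl, 0.005% P20; 2% DMSO), injected at 5, 10, 20, 40, 80 μM at 30 μL/min. Dissociation after 180 s. Reference chip lacked ligand. Apparent KD by Scatchard analysis. Run twice.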

[5] = target: T2, NAD-dependent protein deacetylase sirtuin-3, mitochondrial (Homo sapiens) (UniProt Q9NTG7); assay: Activation of human SIRT3 overexpressing in human MDA-MB-231 cells assessed as increase in acK122-MnSOD deacetylation level at 10 uM incubated for 4 hrs by Western blot analysis assay; format: cell-based; settings: filed as activator
T2 sequence (whole entry): T1 sequence (Q9NTG7 whole entry)
Summary of the method: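 MDA-MB-231 cells treated 4 h at 10 μM, lysed, and immunoblotted for acK122-MnSOD and total MnSOD. Densitometric ratio.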

[6] = target: T2, NAD-dependent protein deacetylase sirtuin-3, mitochondrial (Homo sapiens); assay: Activation of human SIRT3 overexpressing in human MDA-MB-231 cells assessed as increase in acK122-MnSOD deacetylation level at 50 uM incubated for 4 hrs by Western blot analysis assay; format: cell-based; settings: filed as activator
Summary of the method: (§3)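 CAL-62 or MDA-MB-231 cells treated 4 h at 50 μM. Lysed in Tris/NaCl/EDTA/Triton buffer with protease and phosphatase inhibitors. 15 or 50 μg protein resolved by SDS-PAGE, immunoblotted for acK68- or acK122-MnSOD and total MnSOD, ECL detection. Densitometric acetyl/total ratio. SIRT3 inhibitor 3-TYP (1 μM) used as control.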

MDA-MB-231 [7] = assay: Induction of cell death in human MDA-MB-231 cells incubated for 48 hrs under hypoxia condition by trypan blue exclusion assay; format: functional, cell-based; settings: MDA-MB-231, 48 h
Summary of the method: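 MDA-MB-231 cells treated at 1–50 μM for 48 h under 200 μM CoCl2 hypoxia. Dead cells scored by trypan blue on a hemocytometer, EC50 derived. Three independent experiments.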

[8] = target: T2, NAD-dependent protein deacetylase sirtuin-3, mitochondrial (Homo sapiens); assay: Activation of human SIRT3 overexpressing in human MDA-MB-231 cells assessed as increase in acK68-MnSOD deacetylation level at 50 uM incubated for 4 hrs by Western blot analysis assay; format: cell-based; settings: filed as activator; summary of the method: as §3
MDA-MB-231 [9] = assay: Downregulation of CA-IX expression in human MDA-MB-231 cells at 50 uM incubated for 48 hrs under hypoxia condition by Western blot analysis; format: functional, cell-based; summary of the method: as §1
MDA-MB-231 [10] = assay: Inhibition of cell migration in human MDA-MB-231 cells at 50 uM incubated for 48 hrs by scratch assay; format: functional
Summary of the method: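 Confluent MDA-MB-231 monolayer shifted to serum-depleted medium and scratched with a pipette tip. Treated with 50 μM compound for 48 h, DMSO as control. Migration imaged by phase contrast at two time points and quantified. Mean ± SEM of three independent experiments.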

HaCaT = assay: Cytotoxicity against human HaCaT cells assessed as reduction in cell viability at 10 to 25 uM incubated for 48 hrs by trypan blue exclusion assay; format: toxicity, cell-based; settings: dose 10-25 µM
Summary of the method: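 HaCaT keratinocytes in DMEM with 10% FBS, treated at 5, 10 and 25 μM for 24 and 48 h. Viability and death scored by trypan blue hemocytometer counting. Three independent experiments.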

CCOC(=O)C1=CN(C(=O)c2cc(OC)cc(OC)c2)C=C(C(=O)OCC)C1c1ccccc1 was tested, and the Activity (CAL-62 [1]) was “Active”, the inhibition at 50 µM (CAL-62 [2]) was 68% and the inhibition at 50 µM (CAL-62 [3]) was 68%. The Kd [4] was 79 µM, the Activity [5] was “Active” and the Activity [6] was “Active”. For the same compound, the EC50 (MDA-MB-231 [7]) was 10.7 µM, the Activity [8] was “Active” and the Activity (MDA-MB-231 [9]) was “Active”. For the same compound, the inhibition at 50 µM (MDA-MB-231 [10]) was > 75% and the Activity (HaCaT) was “Non-Toxic”.
